# Test results as given in ChEMBL document CHEMBL5058577, “EUbOPEN Chemogenomics Library 2 (Multiplex)” (2022).
# System: HEK-293T
# Assay: Multiplex assay against HEK293T
# Assay type: toxicity, cell-based
# Conditions: human
# Procedure, shortened: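 Per cents of healthy-nucleus cells form the tubulin, mitochondrial-mass and membrane-permeability phenotype values. Live cells were stained at seeding with Hoechst33342, BioTracker Green Microtubule Cytoskeleton Dye, MitoTracker Red and Annexin V Alexa Fluor 680. After compound addition they were imaged on a CQ1 microscope at 37°C and 5% CO2, and CellPathfinder machine-learning gating split them into Hoechst high-intensity objects or normal cells, normal cells into healthy, pyknosed or fragmented nuclei, and pyknosed cells into mitotic or apoptotic.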
# [1] = 12 h, 1 µM, compound concentration 1 uM, replicate 1
# [2] = 12 h, 1 µM, compound concentration 1 uM, replicate 2
# [3] = 12 h, 10 µM, compound concentration 10 uM, replicate 1
# [4] = 12 h, 10 µM, compound concentration 10 uM, replicate 2
# [5] = 24 h, 1 µM, compound concentration 1 uM, replicate 1
# [6] = 24 h, 1 µM, compound concentration 1 uM, replicate 2
# [7] = 24 h, 10 µM, compound concentration 10 uM, replicate 1
# [8] = 24 h, 10 µM, compound concentration 10 uM, replicate 2
# [9] = 48 h, 1 µM, compound concentration 1 uM, replicate 1
# [10] = 48 h, 1 µM, compound concentration 1 uM, replicate 2
# [11] = 48 h, 10 µM, compound concentration 10 uM, replicate 1
# [12] = 48 h, 10 µM, compound concentration 10 uM, replicate 2
smiles,measurement,setting,value
Cc1cc(-c2ccc3c(c2)CC[C@H]3N2CC3(CCN(C(=O)Cc4cn5cc(C)sc5n4)CC3)C2)ncn1 [PF-5190457],Population Apoptotic (%),[1],36%
same,Population Fragmented Nuclei (%),[1],5%
same,Population Healthy Nuclei (%),[1],83%
same,Population Hoechst High Intensity Objects (%),[1],5%
same,Population Membrane Permeable-Phenotype (%),[1],0%
same,Population Mitochondria Different-Phenotype (%),[1],40%
same,Population Mitotic Cells (%),[1],63%
same,Population Normal (%),[1],94%
same,Population Pyknosed Nuclei (%),[1],11%
same,Population Tubulin-Different-Phenotype (%),[1],25%
same,Total Cell Count,[1],418
same,Population Apoptotic (%),[2],47%
same,Population Fragmented Nuclei (%),[2],8%
same,Population Healthy Nuclei (%),[2],72%
same,Population Hoechst High Intensity Objects (%),[2],10%
same,Population Mitochondria Different-Phenotype (%),[2],53%
same,Population Mitotic Cells (%),[2],52%
same,Population Normal (%),[2],89%
same,Population Pyknosed Nuclei (%),[2],19%
same,Population Tubulin-Different-Phenotype (%),[2],22%
same,Total Cell Count,[2],258
same,Population Apoptotic (%),[3],40%
same,Population Fragmented Nuclei (%),[3],9%
same,Population Healthy Nuclei (%),[3],75%
same,Population Hoechst High Intensity Objects (%),[3],11%
same,Population Membrane Permeable-Phenotype (%),[3],0%
same,Population Mitochondria Different-Phenotype (%),[3],53%
same,Population Mitotic Cells (%),[3],60%
same,Population Normal (%),[3],88%
same,Population Pyknosed Nuclei (%),[3],14%
same,Population Tubulin-Different-Phenotype (%),[3],37%
same,Total Cell Count,[3],455
same,Population Apoptotic (%),[4],54%
same,Population Fragmented Nuclei (%),[4],3%
same,Population Healthy Nuclei (%),[4],80%
same,Population Hoechst High Intensity Objects (%),[4],8%
same,Population Mitochondria Different-Phenotype (%),[4],70%
same,Population Mitotic Cells (%),[4],45%
same,Population Normal (%),[4],91%
same,Population Pyknosed Nuclei (%),[4],16%
same,Population Tubulin-Different-Phenotype (%),[4],40%
same,Total Cell Count,[4],322
same,Population Apoptotic (%),[5],21%
same,Population Fragmented Nuclei (%),[5],8%
same,Population Healthy Nuclei (%),[5],77%
same,Population Hoechst High Intensity Objects (%),[5],2%
same,Population Membrane Permeable-Phenotype (%),[5],0%
same,Population Mitochondria Different-Phenotype (%),[5],24%
same,Population Mitotic Cells (%),[5],78%
same,Population Normal (%),[5],97%
same,Population Pyknosed Nuclei (%),[5],13%
same,Population Tubulin-Different-Phenotype (%),[5],16%
same,Total Cell Count,[5],549
same,Population Apoptotic (%),[6],45%
same,Population Fragmented Nuclei (%),[6],11%
same,Population Healthy Nuclei (%),[6],78%
same,Population Hoechst High Intensity Objects (%),[6],7%
same,Population Membrane Permeable-Phenotype (%),[6],1%
same,Population Mitochondria Different-Phenotype (%),[6],35%
same,Population Mitotic Cells (%),[6],54%
same,Population Normal (%),[6],92%
same,Population Pyknosed Nuclei (%),[6],9%
same,Population Tubulin-Different-Phenotype (%),[6],11%
same,Total Cell Count,[6],352
same,Population Apoptotic (%),[7],25%
same,Population Fragmented Nuclei (%),[7],10%
same,Population Healthy Nuclei (%),[7],75%
same,Population Hoechst High Intensity Objects (%),[7],5%
same,Population Membrane Permeable-Phenotype (%),[7],1%
same,Population Mitochondria Different-Phenotype (%),[7],28%
same,Population Mitotic Cells (%),[7],74%
same,Population Normal (%),[7],94%
same,Population Pyknosed Nuclei (%),[7],14%
same,Population Tubulin-Different-Phenotype (%),[7],30%
same,Total Cell Count,[7],638
same,Population Apoptotic (%),[8],36%
same,Population Fragmented Nuclei (%),[8],5%
same,Population Healthy Nuclei (%),[8],81%
same,Population Hoechst High Intensity Objects (%),[8],6%
same,Population Membrane Permeable-Phenotype (%),[8],0%
same,Population Mitochondria Different-Phenotype (%),[8],51%
same,Population Mitotic Cells (%),[8],63%
same,Population Normal (%),[8],93%
same,Population Pyknosed Nuclei (%),[8],13%
same,Population Tubulin-Different-Phenotype (%),[8],23%
same,Total Cell Count,[8],425
same,Population Apoptotic (%),[9],25%
same,Population Fragmented Nuclei (%),[9],14%
same,Population Healthy Nuclei (%),[9],79%
same,Population Hoechst High Intensity Objects (%),[9],1%
same,Population Membrane Permeable-Phenotype (%),[9],1%
same,Population Mitochondria Different-Phenotype (%),[9],18%
same,Population Mitotic Cells (%),[9],74%
same,Population Normal (%),[9],98%
same,Population Pyknosed Nuclei (%),[9],5%
same,Population Tubulin-Different-Phenotype (%),[9],9%
same,Total Cell Count,[9],873
same,Population Apoptotic (%),[10],39%
same,Population Fragmented Nuclei (%),[10],12%
same,Population Healthy Nuclei (%),[10],80%
same,Population Hoechst High Intensity Objects (%),[10],3%
same,Population Mitochondria Different-Phenotype (%),[10],21%
same,Population Mitotic Cells (%),[10],60%
same,Population Normal (%),[10],96%
same,Population Pyknosed Nuclei (%),[10],6%
same,Population Tubulin-Different-Phenotype (%),[10],10%
same,Total Cell Count,[10],531
same,Population Apoptotic (%),[11],24%
same,Population Fragmented Nuclei (%),[11],14%
same,Population Healthy Nuclei (%),[11],77%
same,Population Hoechst High Intensity Objects (%),[11],2%
same,Population Membrane Permeable-Phenotype (%),[11],0%
same,Population Mitochondria Different-Phenotype (%),[11],27%
same,Population Mitotic Cells (%),[11],76%
same,Population Normal (%),[11],97%
same,Population Pyknosed Nuclei (%),[11],8%
same,Population Tubulin-Different-Phenotype (%),[11],20%
same,Total Cell Count,[11],927
same,Population Apoptotic (%),[12],46%
same,Population Fragmented Nuclei (%),[12],13%
same,Population Healthy Nuclei (%),[12],78%
same,Population Hoechst High Intensity Objects (%),[12],4%
same,Population Mitochondria Different-Phenotype (%),[12],32%
same,Population Mitotic Cells (%),[12],53%
same,Population Normal (%),[12],95%
same,Total Cell Count,[12],520
